UBC9 SUMO inh = inhibitors of human SUMOylation (UBC9); actives 0.36% (n = 290,000); HTRF SUMOylation assay, SAE1/SAE2 + UBC9, in vitro; P63279; inhibition, % at 35 µM; in the data active = inhibition above about 50%, passing the limit was not always enough
TPT1 inhibitor = blocks Candida albicans tRNA 2'-phosphotransferase. recombinant caTPT1, FP RNA substrate dephosphorylation. inhibition, % at 5 µM. actives 0.81% (n = 300,000). AID 1962;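 active = inhibition above the mean of all tested compounds plus 3 SD, set per screening campaign, cut at about 24% in these data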;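 note: plate controls were DMSO alone for no effect and ferristatin control at 100 nM for full effect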
Rpn11 inh = blocks the human proteasome subunit Rpn11; AID 588493; actives 0.59% (n = 360,000); O00487; calls only at 20 µM; human 26S proteasome, Ub4-pepOG fluorescence polarization; 20S core pre-blocked with epoxomicin;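 active = inhibition at 20 µM, scaled to each plate's controls, above about 33%, limit read from the data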
Target sequence (O00487 whole entry, looked up): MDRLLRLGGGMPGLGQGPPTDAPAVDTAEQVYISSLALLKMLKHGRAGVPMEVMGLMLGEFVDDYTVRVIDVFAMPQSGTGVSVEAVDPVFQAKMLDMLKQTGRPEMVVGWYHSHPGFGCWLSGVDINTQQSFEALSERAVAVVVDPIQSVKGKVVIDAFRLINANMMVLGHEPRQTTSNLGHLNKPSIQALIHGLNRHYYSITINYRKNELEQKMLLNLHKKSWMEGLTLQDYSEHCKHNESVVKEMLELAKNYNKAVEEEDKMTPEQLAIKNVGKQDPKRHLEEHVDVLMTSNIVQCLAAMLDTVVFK
HNF4A DNA FP = change in binding of human HNF4 alpha to DNA | P41235 | HNF4a-FITC DNA binding, fluorescence polarization, 1 h | activity change, % at 10 µM | actives 0.3% (n = 360,000); in the data active = activity change above about 30%, passing the limit was not always enough
CSN inh = blocks human CSN-mediated cullin deneddylation. Q92905. Purified CSN, SCF-Nedd8-OG deneddylation, fluorescence polarization. inhibition, % at 12.5 µM. actives 0.38% (n = 360,000). AID 651999;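 active = pattern-corrected inhibition above about 35%, with an unprinted fluorescence ratio check between 0.5 and 1.5, limit read from the data, passing the limit was not always enough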;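 note: 0% = enzyme with substrate and 100% = substrate without enzyme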
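assay system = purified human Csn5 enzyme expressed in HEK293T cells | amount = 0.24 nM enzyme | buffer or medium = Tris/NaCl/DTT buffer, pH 7.5 | reagent = 10 nM SCFSkp2-Nedd8OG | compound = one concentration, 12.5 µM, 0.25% DMSO | times = 90 min reaction at room temperature | signal = FP | read-out basis = % inhibition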
SENP1 FRET inh = SENP1 (human) catalytic domain inhibition. Q9P0U3. actives 0.21% (n = 360,000). recombinant SENP1 catalytic domain, CyPet-SUMO1-YPet FRET cleavage. inhibition, % at 10 µM;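 active = inhibition at least 30% at 10 µM, raw YFP signal under a set limit, fluorescence ratio 0.5 to 1.5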;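 note: 0% = enzyme with DMSO and 100% = no enzyme wells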
Target sequence (Q9P0U3 419-644 limits assumed): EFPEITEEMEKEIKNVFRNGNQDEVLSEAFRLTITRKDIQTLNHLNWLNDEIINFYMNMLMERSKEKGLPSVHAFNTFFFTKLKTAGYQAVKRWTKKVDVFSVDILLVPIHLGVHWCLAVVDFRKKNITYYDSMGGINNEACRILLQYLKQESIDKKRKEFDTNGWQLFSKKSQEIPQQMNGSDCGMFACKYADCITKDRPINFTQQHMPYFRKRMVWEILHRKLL
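Assay system – human recombinant His6-tagged SENP1 catalytic domain enzyme · Input – SENP1 enzyme, 20 pM final · Buffer or medium – Tris pH 8 buffer plus EDTA, NaCl, BME, BSA, NP40, catalase · Schedule – 50 min reaction at room temperature · Technique – FRET read of cyan and yellow fluorescence · Control set – no-enzyme wells low, DMSO-plus-enzyme wells high control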
TPT1 inh confirm = confirmation of Candida albicans TPT1 inhibitors; shares compounds with TPT1 inhibitor; actives 74% (n = 2,400); inhibition, % at 5 µM; recombinant caTPT1, fluorescence polarization, RNase T1 coupled;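 active = inhibition above the primary screen limit, the mean inhibition of all tested compounds plus 3 SD, cut at about 25% in these data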
RNase T1 counter = blocks Aspergillus oryzae RNase T1, a TPT1 counter-screen. inhibition, % at 5 µM. RNase T1 cleavage, fluorescence polarization, 1536-well. actives 83% (n = 2,400). AID 2153. shares compounds with TPT1 inhibitor;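 active = inhibition above the solvent-only control well mean plus 3 SD, limit set per screening run, cut at about 23% in these data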;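 note: plate controls were DMSO wells with enzyme for no effect and wells without RNase T1 for full effect; inhibitors block cleavage so intact labeled substrate keeps polarization high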
Target sequence (P00651 whole entry, looked up): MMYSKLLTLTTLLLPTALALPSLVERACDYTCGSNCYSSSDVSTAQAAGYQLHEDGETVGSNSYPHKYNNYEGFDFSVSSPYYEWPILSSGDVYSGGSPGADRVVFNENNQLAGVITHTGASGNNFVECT
* marks the source's active call; other numbers are inactive results; i = inactive; ? = inconclusive; . = no result given; + = active, no number. Shown are actives, neighbours in structure and some others; about 1.8% of the full set was active somewhere.

SMILES	UBC9 SUMO inh	TPT1 inhibitor	Rpn11 inh	HNF4A DNA FP	CSN inh	SENP1 FRET inh	TPT1 inh confirm	RNase T1 counter
COc1ccc(N2CCN(C(=O)C3CCN(S(=O)(=O)c4ccc(F)cc4)CC3)CC2)cc1	13.8	1.7	i	0.7	-4.7	-0.4	.	.
O=C1S/C(=C\c2ccc(N3CCOCC3)o2)C(=O)N1c1ccccc1	-3.7	+	.	-20.3	4.3	23.7	185.4*	166.4*
N#C/C(=C/c1ccc(N2CCCCC2)o1)c1cccc(F)c1	21.7	134.3*	.	106.8	26.1	-7.4	177.7*	165.6*
CN1CCCC1CCNc1ccc2c(=O)c3ccccc3oc2c1 (stereo not given)	?	-4.6	i	0.2	-2.8	-18.5	.	.
CC(C)(C)c1nnc2sc(SCC(=O)c3ccc(Cl)cc3)nn2c1=O	-10.4	7.4	i	-0.7	-4.4	2.3	.	.
N#CC1=CN(Cc2ccccc2)C=C(/C=N/Nc2ccccc2)C1	-12.0	25.5*	i	10.8	14.8	-36.5	14.3	24.6*
Cc1ccc2nc(NC(=O)CSCC(=O)OCC(=O)c3ccccc3)sc2c1	-69.4	30.1*	i	-0.5	-2.7	-3.0	8.7	13.8
NC(=O)C1CCN(C(=O)c2ccc3c(c2)S(=O)(=O)c2ccccc2C3=O)CC1	9.4	-4.0	i	-3.0	3.0	0.5	.	.
Cc1ccc(C)c(S(=O)(=O)N2CCCC2CNC(=O)C(=O)NCc2ccccc2C)c1 (stereo not given)	.	1.2	i	1.0	4.5	1.1	.	.
CCN(CC)c1ccc(N=Cc2ccc(N(CC)CC)cc2O)cc1	-13.9	62.7*	.	167.3	31.0	-27.2	120.3*	121.2*
CCCCCCc1cc2cc(-c3nnc(-c4ccccc4OC)o3)c(=O)oc2cc1O	-194.2	97.5*	.	88.3	87.2	-26.8	97.3*	114.2*
O=C(O)/C=C/c1cn(-c2ccccc2)nc1-c1ccc(-c2ccc([N+](=O)[O-])cc2)o1	36.4	68.9*	.	-15.8	11.7	-48.0	84.3*	91.0*
O=C(CN1C(=O)NC2(CCOc3ccccc32)C1=O)Nc1ccc(Br)cc1F (stereo not given)	.	.	i	0.1	-3.7	-1.5	.	.
COc1ccc(CCNC(=O)c2ccc3c(c2)S(=O)(=O)N=C2CCCCCN23)cc1OC	.	.	i	2.1	-3.5	1.4	.	.
CN1CCCN(C(=O)CC2(CC(=O)O)CCCC2)CC1	-1.5	-5.2	i	-1.2	-3.7	2.0	.	.
Cc1ccc2nc(/C(C#N)=C\c3ccc(N4CCOCC4)o3)[nH]c2c1	22.8	138.7*	.	135.5	-9.9	-18.3	148.9*	136.5*
COc1ccccc1/C=C/C=C1\Oc2c(ccc(O)c2CN(C)C)C1=O	19.8	31.9*	.	58.2	60.4	-33.2	33.0*	44.6*
CCOC(=O)c1c(NC(=S)NC)sc2c1CC(C)(C)SC2	-0.6	1.1	i	5.5	5.2	-33.7	.	.
CN(C)S(=O)(=O)c1ccc(C(=O)NC2CCCc3ccccc32)cc1 (stereo not given)	-1.7	0.1	i	0.7	-0.5	1.1	.	.
CC1CCc2sc(C(=O)NCCCn3ccnc3)cc2C1 (stereo not given)	4.2	-1.9	i	1.1	9.7	0.6	.	.
Cc1ccc(OCC(=O)N2CCN(c3ccc([N+](=O)[O-])c(N4CCOCC4)c3)CC2)cc1	-10.5	30.8*	i	0.8	-3.9	-0.4	2.9	16.9
Cn1cccc1/C=C1\CCC/C(=C\c2cccn2C)C1=O	11.0	192.4*	.	146.1	-0.3	-24.8	194.4*	171.3*
CN(C)c1ccc(/C=C2\SC(=O)N(CC(O)Cn3c4ccccc4c4ccccc43)C2=O)cc1 (stereo not given)	30.5	75.9*	i	6.2	-5.5	-28.0	51.6*	71.9*
O=C(C1CC1)N1N=C(c2ccncc2)CC1(O)C(F)(F)F (stereo not given)	12.9	-2.7	i	-1.5	-13.8	1.9	.	.
COc1ccc(Cn2c(O)cc(=O)[nH]c2=O)cc1	20.1	26.4*	i	0.5	15.1	-6.5	21.4	27.8*
SMILES	UBC9 SUMO inh	TPT1 inhibitor	Rpn11 inh	HNF4A DNA FP	CSN inh	SENP1 FRET inh	TPT1 inh confirm	RNase T1 counter
Cc1cccc(N=Cc2[nH]c3ccc(Br)c(Cl)c3c2O)c1	14.2	112.5*	i	54.2	-3.0	-1.0	72.8*	76.9*
COc1cc(/C=C(\C#N)c2nn(CCO)c(N)c2C#N)cc(OC)c1OC	18.3	3.5	i	2.5	1.2	-15.8	.	.
O=C1CC(C(F)(F)C(F)(F)C(F)(F)C(F)F)=Nc2ccccc2N1	7.6	75.0*	i	6.0	-1.5	-1.4	8.7	14.3
O=C1c2ccccc2S(=O)(=O)c2cc(N3CCN(C(=O)c4ccccc4)CC3)ccc21	.	34.6*	.	.	.	.	60.6*	70.3*
O=C(NC1CC1)c1ccc2c(c1)N(Cc1ccc(Cl)cc1)CCS2	-2.6	-1.5	i	6.3	-1.7	0.6	.	.
O=C(O)Cc1sc(Nc2ccccc2)nc1-c1cccs1	19.9	42.4*	.	45.2*	50.9*	-37.6	36.3*	46.3*
Cc1ccc(C=C2C=C(c3ccccc3)OC2=O)cc1	.	.	i	-0.8	3.9	-76.9	.	.
Cc1c2ccccc2c(C)c2c1ccc1ccccc12	.	-1.6	i	0.5	-3.1	-5.7	.	.
C=CC[n+]1c(-c2ccc(C)cc2)csc1Nc1c(C)n(C)n(-c2ccccc2)c1=O	2.1	-1.9	i	-1.6	-4.5	0.3	.	.
COc1ccc(NC(=O)c2c(C)noc2-c2snnc2C)cc1	16.8	1.4	i	1.5	1.1	1.2	.	.
O=C(CC(C(=O)O)c1ccccc1)Nc1cccc2ccccc12 (stereo not given)	17.1	30.0*	i	2.4	-12.4	-2.8	4.7	7.6
COc1ccc(/C=N/Nc2ccc([N+](=O)[O-])cc2S(=O)(=O)N2CCN(C)CC2)cc1	7.5	71.0*	.	163.6	34.5	-26.5	104.9*	118.3*
COc1ccc(C(CCN)Cc2ccccc2)cc1 (stereo not given)	-14.4	-2.9	i	-4.3	0.3	-0.7	.	.
CCCCC1CCC(C(=O)Nc2ccc(N3CCOCC3)cc2N2CCOCC2)CC1 (stereo not given)	.	.	i	2.4	-3.0	1.5	.	.
O=C(N/N=C/c1cc(Br)cc(Br)c1O)c1ccncc1	.	89.2*	.	.	.	.	77.4*	83.2*
